Experiments:
[1] = tested on: Rattus norvegicus; assay: Effective dose that causes 50% reduction of serotonin effect in rats intravenously; assay type: functional
Outline: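 Rat 5-HT-induced von Bezold-Jarisch reflex. ED50 is the antagonist dose giving 50% reduction of the serotonin effect, calculated by linear regression. Means with 95% confidence limits.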

[2] = target: T1, Serotonin 3 (5-HT3) receptor (Rattus norvegicus, UniProt P35563+Q9JJ16); assay: Concentration that inhibits the binding of radioligand, [3H]-ICS 205930, to 5-hydroxytryptamine 3 receptor from rat cortex
T1 sequence (P35563 whole entry): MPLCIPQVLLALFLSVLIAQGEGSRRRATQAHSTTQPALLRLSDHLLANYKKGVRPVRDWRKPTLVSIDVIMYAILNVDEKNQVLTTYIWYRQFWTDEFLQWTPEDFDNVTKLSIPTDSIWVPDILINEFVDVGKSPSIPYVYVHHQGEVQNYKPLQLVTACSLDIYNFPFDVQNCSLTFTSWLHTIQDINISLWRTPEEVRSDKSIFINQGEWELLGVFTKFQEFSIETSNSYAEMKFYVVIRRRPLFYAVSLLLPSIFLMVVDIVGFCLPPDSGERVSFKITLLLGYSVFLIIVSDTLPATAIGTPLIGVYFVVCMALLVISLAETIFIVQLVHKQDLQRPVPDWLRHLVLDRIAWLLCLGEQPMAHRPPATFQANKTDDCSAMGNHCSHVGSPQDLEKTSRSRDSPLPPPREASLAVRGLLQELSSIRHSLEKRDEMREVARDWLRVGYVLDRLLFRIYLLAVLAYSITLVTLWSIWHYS
T1 sequence (Q9JJ16 whole entry): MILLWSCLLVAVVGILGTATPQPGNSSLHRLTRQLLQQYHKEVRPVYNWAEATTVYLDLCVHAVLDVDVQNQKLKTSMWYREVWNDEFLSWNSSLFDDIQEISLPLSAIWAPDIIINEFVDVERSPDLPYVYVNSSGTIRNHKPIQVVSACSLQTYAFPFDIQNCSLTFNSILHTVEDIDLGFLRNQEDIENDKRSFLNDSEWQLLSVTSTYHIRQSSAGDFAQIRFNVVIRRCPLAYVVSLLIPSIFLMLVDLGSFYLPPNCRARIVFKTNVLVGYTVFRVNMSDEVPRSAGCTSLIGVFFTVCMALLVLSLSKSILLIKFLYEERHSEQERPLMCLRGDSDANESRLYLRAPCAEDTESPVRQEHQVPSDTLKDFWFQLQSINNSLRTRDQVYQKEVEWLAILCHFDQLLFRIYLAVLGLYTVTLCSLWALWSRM
Outline: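 Rat cerebral cortex P2 fraction homogenised in 50 mM Tris·HCl pH 7.4 with 0.1% ascorbate, 4 mM CaCl2 and 10 μM pargyline, about 500 μg/mL protein. Incubated with 0.5–2.0 nM [3H]ICS 205930 (82.7 Ci/mmol) and a range of test concentrations, 30 °C for 30 min. Nonspecific binding with 10 μM reference antagonist; GF/B filtration; triplicate; Ki by computer fit.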

[3] = Rattus norvegicus, iv, read-out: ED50

For `CC(=O)c1ccc2[nH]c(=O)n(C(=O)OC3CC4CCC(C3)N4C)c2c1` (configuration not stated), the ED50 [1, 3] was > 3 µmol/kg and the Ki [2] was > 1000 nM.

In the case of `CN1C2CCC1CC(OC(=O)n1c(=O)[nH]c3cc(C(F)(F)F)ccc31)C2` (configuration not stated), the ED50 [1, 3] is reported as > 3 µmol/kg and the Ki [2] is reported as > 1000 nM.

`CN1CC2CCC1CC2OC(=O)n1c(=O)[nH]c2ccccc21.O=C(O)CC(O)(CC(=O)O)C(=O)O` (configuration not stated) showed an ED50 [1] of 18.9 nM/kg.

`Cc1cccc2c1[nH]c(=O)n2C(=O)OC1CC2CCC(C1)N2C` (configuration not stated) gave an ED50 [1, 3] of 0.0301 µmol/kg and a Ki [2] of 7.94 nM.

In the case of `Cc1ccc2c(c1)[nH]c(=O)n2C(=O)OC1CC2CCC(C1)N2C` (configuration not stated), the ED50 [1, 3] is reported as > 3 µmol/kg and the Ki [2] is reported as > 1000 nM.

Work on `CN1C2CCC1CC(OC(=O)n1c(=O)[nH]c3ccccc31)C2` (configuration not stated) yielded an ED50 [1] of 17.9 nM/kg and a Ki [2] of 21.4 nM.

With `COc1ccc2[nH]c(=O)n(C(=O)OC3CC4CCC(C3)N4C)c2c1` (configuration not stated) the Ki [2] was > 1000 nM.

Compound `CN1[C@@H]2CC[C@H]1C[C@@H](OC(=O)c1c[nH]c3ccccc13)C2` [TROPISETRON] has an ED50 [1, 3] of 0.0021 µmol/kg and a Ki [2] of 1.71 nM.

With `CN1CC2CCC1CC2OC(=O)n1c(=O)[nH]c2ccccc21.Cl` (configuration not stated) the ED50 [1] was >3000 nM/kg and the Ki [2] was > 1000 nM.

In the case of `CN1C2CCC1CC(OC(=O)n1c(=O)[nH]c3ccc(F)cc31)C2` (configuration not stated), the ED50 [1, 3] is reported as 0.062 µmol/kg and the Ki [2] is reported as 33.9 nM.

`CC1CC(OC(=O)n2c(=O)[nH]c3ccccc32)CC(C)N1C` (configuration not stated) was tested, and the ED50 [1, 3] was > 3 µmol/kg and the Ki [2] was > 1000 nM.

For `CN1C2CCC1CC(OC(=O)n1c(=O)[nH]c3ccccc31)C2.Cl` (configuration not stated), the ED50 [1] was 3982 nM/kg and the Ki [2] was > 1000 nM.

`CN1CCC(OC(=O)n2c(=O)[nH]c3ccccc32)CC1` was tested, and the ED50 [1, 3] was > 3 µmol/kg and the Ki [2] was > 1000 nM.

In the case of `Cc1cccc2[nH]c(=O)n(C(=O)OC3CC4CCC(C3)N4C)c12` (configuration not stated), the ED50 [1, 3] is reported as > 3 µmol/kg and the Ki [2] is reported as 306 nM.

For `CCn1c(=O)n(C(=O)OC2CC3CCC(C2)N3C)c2ccccc21` (configuration not stated), the ED50 [1, 3] was 0.0097 µmol/kg and the Ki [2] was 18 nM.

`O=C(OC1CN2CCC1CC2)n1c(=O)[nH]c2ccccc21` (configuration not stated) showed an ED50 [1, 3] of 0.8 µmol/kg and a Ki [2] of 16.3 nM.

`C[N+]1(C)C2CCC1CC(OC(=O)n1c(=O)[nH]c3ccccc31)C2` (configuration not stated) showed an ED50 [1, 3] of 0.0093 µmol/kg and a Ki [2] of 33.6 nM.

For `O=C(OC12CCN(CC1)CC2)n1c(=O)[nH]c2ccccc21`, the ED50 [1, 3] was > 3 µmol/kg and the Ki [2] was > 1000 nM.

`Cc1cc2[nH]c(=O)n(C(=O)OC3CC4CCC(C3)N4C)c2cc1C` (configuration not stated) was tested, and the ED50 [1, 3] was > 3 µmol/kg and the Ki [2] was > 1000 nM.

With `CN1C2CCC1CC(NC(=O)n1c(=O)[nH]c3ccccc31)C2.Cl` (configuration not stated) the ED50 [1] was >3000 nM/kg and the Ki [2] was > 1000 nM.

For `O=C(NC1CN2CCC1CC2)n1c(=O)[nH]c2ccccc21` (configuration not stated), the ED50 [1, 3] was 0.0035 µmol/kg and the Ki [2] was 2.07 nM.

For `CCN1C2CCC1CC(OC(=O)n1c(=O)[nH]c3ccccc31)C2` (configuration not stated), the ED50 [1, 3] was > 3 µmol/kg and the Ki [2] was > 1000 nM.

`CN1C2CCC1CC(NC(=O)n1c(=O)[nH]c3ccccc31)C2` (configuration not stated) was tested, and the ED50 [1] was 1 nM/kg and the Ki [2] was 3.75 nM.

For `COc1ccc2c(c1)[nH]c(=O)n2C(=O)OC1CC2CCC(C1)N2C` (configuration not stated), the ED50 [1, 3] was > 3 µmol/kg and the Ki [2] was > 1000 nM.

For `CN1C2CCC1CC(OC(=O)n1c(=O)[nH]c3cc(F)ccc31)C2` (configuration not stated), the ED50 [1, 3] was 0.204 µmol/kg and the Ki [2] was 26.2 nM.

`CN1C2CCC1CC(NC(=O)n1c(=O)n(C)c3ccccc31)C2` (configuration not stated) was tested, and the ED50 [1, 3] was 0.0054 µmol/kg and the Ki [2] was 1.7 nM.

`CN1C2CCCC1CC(NC(=O)n1c(=O)n(C)c3ccccc31)C2` (configuration not stated) was tested, and the ED50 [1, 3] was 0.0015 µmol/kg and the Ki [2] was 0.89 nM.

With `CN1C2CCCC1CC(OC(=O)n1c(=O)[nH]c3ccccc31)C2.O=C(O)CC(O)(CC(=O)O)C(=O)O` (configuration not stated) the ED50 [1] was >3000 nM/kg and the Ki [2] was > 1000 nM.

With `O=C(OC1CC2CCC(C1)N2Cc1ccccc1)n1c(=O)[nH]c2ccccc21` (configuration not stated) the ED50 [1, 3] was > 3 µmol/kg and the Ki [2] was > 1000 nM.

`O=C(OC1CCNCC1)n1c(=O)[nH]c2ccccc21` was tested, and the ED50 [1, 3] was 0.487 µmol/kg and the Ki [2] was 72.4 nM.

In the case of `CN(C(=O)n1c(=O)[nH]c2ccccc21)C1CC2CCCC(C1)N2C` (configuration not stated), the ED50 [1, 3] is reported as > 3 µmol/kg and the Ki [2] is reported as > 1000 nM.

For `CN1C2CCC1C(OC(=O)n1c(=O)[nH]c3ccccc31)C2` (configuration not stated), the ED50 [1, 3] was > 3 µmol/kg and the Ki [2] was > 1000 nM.

Compound `O=C(NC1CCN2CCCC1C2)n1c(=O)[nH]c2ccccc21` (configuration not stated) has an ED50 [1, 3] of 0.289 µmol/kg and a Ki [2] of 20.2 nM.

For `CN1CCC(NC(=O)n2c(=O)[nH]c3ccccc32)CC1`, the ED50 [1, 3] was 1.52 µmol/kg and the Ki [2] was 436 nM.

Work on `CN1C2CCCC1CC(NC(=O)n1c(=O)[nH]c3ccccc31)C2.Cl` (configuration not stated) yielded an ED50 [1] of 1.1 nM/kg and a Ki [2] of 1.53 nM.

`CN1[C@@H]2CC[C@H]1C[C@@H](OC(=O)c1cc(Cl)cc(Cl)c1)C2` [BEMESETRON] showed an ED50 [1, 3] of 0.195 µmol/kg and a Ki [2] of 24.4 nM.

`CN1C2CCCC1CC(NC(=O)n1c(=O)[nH]c3ccccc31)C2` (configuration not stated) gave an ED50 [1] of 905 nM/kg and a Ki [2] of 130 nM.

`O=C(NC1CC2CCC(C1)N2Cc1ccccc1)n1c(=O)[nH]c2ccccc21` (configuration not stated) was tested, and the ED50 [1, 3] was > 3 µmol/kg and the Ki [2] was > 1000 nM.

For `CN1C2CCC1CC(OC(=O)n1c(=O)[nH]c3cc(Cl)ccc31)C2` (configuration not stated), the ED50 [1, 3] was > 3 µmol/kg and the Ki [2] was > 1000 nM.

`CCn1c(=O)n(C(=O)NC2CC3CCC(C2)N3C)c2ccccc21` (configuration not stated) showed an ED50 [1, 3] of 0.0051 µmol/kg and a Ki [2] of 2.3 nM.

Compound `CN1C2CCCC1CC(OC(=O)n1c(=O)[nH]c3ccccc31)C2.Cl` (configuration not stated) has an ED50 [1] of 10.8 nM/kg and a Ki [2] of 2.17 nM.

Compound `CN1C2CCC1CC(OC(=O)n1c(=O)n(C)c3ccccc31)C2` (configuration not stated) has an ED50 [1, 3] of 0.038 µmol/kg and a Ki [2] of 12 nM.

From ChEMBL document CHEMBL1125075, “Synthesis of a new class of 2,3-dihydro-2-oxo-1H-benzimidazole-1-carboxylic acid derivatives as highly potent 5-HT3 receptor antagonists” (J Med Chem, 1990)
